Source: ChEMBL document CHEMBL2057101, “Fluorocyclines. 2. Optimization of the C-9 side-chain for antibacterial activity and oral efficacy” (J Med Chem, 2012)
≈ marks a conversion by molar mass, not a printed value.

Assays:
[1] = system: Streptococcus pneumoniae; assay: Antibacterial activity against tetracycline-resistant Streptococcus pneumoniae isolate 160 expressing tetM gene; assay type: functional
[2] = system: Staphylococcus aureus; assay: Antibacterial activity against tetracycline-resistant Staphylococcus aureus isolate SA158 expressing TetK gene; assay type: functional
[3] = system: Escherichia coli; assay: Antibacterial activity against Escherichia coli isolate EC155 expressing tetA gene; assay type: functional
How it was run: (§1)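 MIC by broth microdilution in liquid medium per CLSI, in cation-adjusted Mueller Hinton broth made fresh and held at 4 °C before testing. Horse blood (defibrinated) added to the medium where appropriate. Runs were accepted only when the comparator antibiotics and ATCC QC strains fell within their recommended ranges.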

[4] = system: Staphylococcus aureus; assay: Antibacterial activity against Staphylococcus aureus ATCC 13709 infected in CD-1 mouse assessed as increase in survival at 30 mg/kg, po administered as single dose 1 hr post infection measured after 48 hrs post infection; assay type: functional
How it was run: (§2)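 Mouse septicemia screen: S. aureus grown to log phase, diluted in 5% mucin to give 90% mortality within 48 h, inoculum 1.98 × 10⁶ CFU/mouse, 0.5 mL intraperitoneal into female CD-1 mice (18−20 g). Six mice per group. Single 30 mg/kg oral gavage or 3 mg/kg IV dose 1 h post infection. Infection controls received sterile water vehicle. Survival recorded at 48 h.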

[5] = system: Escherichia coli; assay: Antibacterial activity against Escherichia coli ATCC 25922 isolate 107; assay type: functional; how it was run: as §1
[6] = system: Streptococcus pneumoniae; assay: Antibacterial activity against Streptococcus pneumoniae ATCC 49619 isolate 106; assay type: functional; how it was run: as §1
[7] = system: Staphylococcus aureus; assay: Antibacterial activity against tetracycline-resistant Staphylococcus aureus isolate SA161 expressing TetM gene; assay type: functional
How it was run: (§3)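 Broth microdilution MIC following CLSI methods in cation-adjusted Mueller Hinton broth, prepared fresh and held at 4 °C before testing. Defibrinated horse blood added to the medium where appropriate. Runs accepted when quality control ranges for comparator antibiotics and ATCC QC strains were met.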

[8] = system: Staphylococcus aureus; assay: Antibacterial activity against tetracycline-susceptible Staphylococcus aureus ATCC 13709 Smith isolate SA100; assay type: functional; how it was run: as §3
[9] = system: Staphylococcus aureus; assay: Antibacterial activity against Staphylococcus aureus ATCC 13709 infected in CD-1 mouse assessed as increase in survival at 3 mg/kg, iv administered as single dose 1 hr post infection measured after 48 hrs post infection; assay type: functional; how it was run: as §2
[10] = system: Klebsiella pneumoniae; assay: Antibacterial activity against Klebsiella pneumoniae ATCC 13883; assay type: functional; how it was run: as §1
[11] = system: Staphylococcus aureus; assay: Antibacterial activity against Staphylococcus aureus ATCC 13709 infected in po dosed CD-1 mouse assessed as increase in survival administered as single dose 1 hr post infection measured after 48 hrs post infection; assay type: functional; details: ATCC 13709, po, read-out: PD50
[12] = system: Streptococcus pyogenes; assay: Antibacterial activity against Streptococcus pyogenes; assay type: functional; how it was run: as §1
[13] = system: Staphylococcus aureus; assay: Antibacterial activity against methicillin-resistant Staphylococcus aureus VL-137; assay type: functional; how it was run: as §3
[14] = system: Moraxella catarrhalis; assay: Antibacterial activity against Moraxella catarrhalis; assay type: functional; how it was run: as §1
[15] = system: Haemophilus influenzae; assay: Antibacterial activity against Haemophilus influenzae 551; assay type: functional; how it was run: as §1
[16] = system: Streptococcus pneumoniae; assay: Antibacterial activity against Streptococcus pneumoniae SPN160; assay type: functional; how it was run: as §3
[17] = Oral bioavailability in rat; assay type: ADME, organism-based; details: in vivo
[18] = system: Acinetobacter baumannii; assay: Antibacterial activity against Acinetobacter baumannii; assay type: functional; how it was run: as §1

Structure (SMILES)	MIC [1] [µg/mL]	MIC [2] [µg/mL]	MIC [3] [µg/mL]	survival at 30 mg/kg [4] [%]	MIC [5] [µg/mL]	MIC [6] [µg/mL]	MIC [7] [µg/mL]	MIC [8] [µg/mL]	survival at 3 mg/kg [9] [%]	MIC [10] [µg/mL]	ED50 [11] [mg/kg]	other results
CCN1CCC[C@H]1C(=O)Nc1cc(F)c2c(c1O)C(=O)C1=C(O)[C@]3(O)C(=O)C(C(N)=O)=C(O)[C@@H](N(C)C)[C@@H]3C[C@@H]1C2	≤ 0.016	0.031 (≈ 0.0541 µM)	4 (≈ 6.99 µM)	40	0.13 (≈ 0.227 µM)	≤ 0.016	0.13 (≈ 0.227 µM)	0.031 (≈ 0.0541 µM)	67	–	–	–
CN(C)[C@@H]1C(O)=C(C(N)=O)C(=O)[C@@]2(O)C(O)=C3C(=O)c4c(O)c(NC(=O)[C@@H]5C[C@H](F)CN5C)cc(F)c4C[C@H]3C[C@@H]12	0.016 (≈ 0.0278 µM)	0.063 (≈ 0.109 µM)	> 32	33	2 (≈ 3.47 µM)	0.016 (≈ 0.0278 µM)	0.5 (≈ 0.867 µM)	0.13 (≈ 0.225 µM)	83	16 (≈ 27.8 µM)	–	–
CN(C)[C@@H]1C(O)=C(C(N)=O)C(=O)[C@@]2(O)C(O)=C3C(=O)c4c(O)c(NC(=O)c5ccccn5)cc(F)c4C[C@H]3C[C@@H]12	8 (≈ 14.5 µM)	0.13 (≈ 0.235 µM)	> 32	0	> 32	4 (≈ 7.24 µM)	0.13 (≈ 0.235 µM)	0.13 (≈ 0.235 µM)	0	> 32	> 30	–
CN(C)[C@@H]1C(O)=C(C(N)=O)C(=O)[C@@]2(O)C(O)=C3C(=O)c4c(O)c(NC(=O)c5nccs5)cc(F)c4C[C@H]3C[C@@H]12	4 (≈ 7.16 µM)	0.063 (≈ 0.113 µM)	> 32	0	> 32	2 (≈ 3.58 µM)	0.13 (≈ 0.233 µM)	0.063 (≈ 0.113 µM)	17	> 32	–	–
CN(C)[C@@H]1C(O)=C(C(N)=O)C(=O)[C@@]2(O)C(O)=C3C(=O)c4c(O)c(NC(=O)[C@@H]5CCN5C)cc(F)c4C[C@H]3C[C@@H]12	0.016 (≈ 0.0294 µM)	0.016 (≈ 0.0294 µM)	1 (≈ 1.84 µM)	83	0.016 (≈ 0.0294 µM)	0.016 (≈ 0.0294 µM)	0.016 (≈ 0.0294 µM)	0.016 (≈ 0.0294 µM)	100	0.063 (≈ 0.116 µM)	14.3	MIC [12]: 0.016 µg/mL (≈ 0.0294 µM); MIC50 [12]: 0.016 µg/mL (≈ 0.0294 µM); MIC90 [12]: 0.016 µg/mL (≈ 0.0294 µM); MIC50 [13]: 0.031 µg/mL (≈ 0.0569 µM); MIC90 [13]: 1 µg/mL (≈ 1.84 µM); MIC [14]: 0.016 µg/mL (≈ 0.0294 µM); MIC50 [14]: 0.016 µg/mL (≈ 0.0294 µM); MIC90 [14]: 0.016 µg/mL (≈ 0.0294 µM); MIC50 [15]: 0.063 µg/mL (≈ 0.116 µM); MIC90 [15]: 0.25 µg/mL (≈ 0.459 µM); MIC [16]: 0.016 µg/mL (≈ 0.0294 µM); MIC50 [16]: 0.016 µg/mL (≈ 0.0294 µM); MIC90 [16]: 0.016 µg/mL (≈ 0.0294 µM); bioavailability [17]: 4.6%; MIC50 [18]: 0.13 µg/mL (≈ 0.239 µM); MIC90 [18]: 1 µg/mL (≈ 1.84 µM)
CN(C)[C@@H]1C(O)=C(C(N)=O)C(=O)[C@@]2(O)C(O)=C3C(=O)c4c(O)c(NS(C)(=O)=O)cc(F)c4C[C@H]3C[C@@H]12	0.016 (≈ 0.0304 µM)	4 (≈ 7.61 µM)	> 32	50	0.25 (≈ 0.476 µM)	0.016 (≈ 0.0304 µM)	0.25 (≈ 0.476 µM)	0.13 (≈ 0.247 µM)	100	2 (≈ 3.81 µM)	> 30	–
CNC(=O)Nc1cc(F)c2c(c1O)C(=O)C1=C(O)[C@]3(O)C(=O)C(C(N)=O)=C(O)[C@@H](N(C)C)[C@@H]3C[C@@H]1C2	0.5 (≈ 0.991 µM)	16 (≈ 31.7 µM)	> 32	33	1 (≈ 1.98 µM)	0.031 (≈ 0.0615 µM)	2 (≈ 3.96 µM)	0.25 (≈ 0.496 µM)	83	4 (≈ 7.93 µM)	> 30	–
